# Reference: ChEMBL document CHEMBL1127020, “3-Quinolinecarboxamides. A series of novel orally-active antiherpetic agents” (1993)
# The source made the active and inactive calls. The rule behind the calls is not given here.
# Tests used:
# Human alphaherpesvirus 2 [1] = assay: (§1) In vitro minimum inhibitory concentration against herpes simplex virus-2 (HSV-2) by plaque-reduction assay in vero cells; type: functional, organism-based
# Procedure, shortened: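 Vero monolayers (2 days old, confluent; Hank's MEM + 5% inactivated FCS, 37 °C, 2% CO2) infected with ~80 PFU; after 1-h adsorption, overlay of M199/5% FCS with 1:150 human immune serum globulin plus serial 2-fold compound dilutions (1:200 from DMSO). 3 d incubation, glutaraldehyde fix, crystal violet stain, plaque count. MIC = lowest concentration giving 50% plaque reduction; mean of ≥2 experiments.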
# Human alphaherpesvirus 2 [2] = assay: In vitro maximum tolerated level against herpes simplex virus-2 (HSV-2) by plaque-reduction assay in vero cells; type: functional
# Human alphaherpesvirus 2 [3] = assay: In vivo maximum tolerated dose against herpes simplex virus-2 (HSV-2) by oral administration in female mice; type: functional
# Human alphaherpesvirus 2 [4] = assay: as §1; type: functional
Structure (SMILES),MIC (Human alphaherpesvirus 2 [1]),MTL (Human alphaherpesvirus 2 [2]),MTD (Human alphaherpesvirus 2 [3]),MIC (Human alphaherpesvirus 2 [4])
CCn1cc(C(=O)NOC)c(=O)c2ccc(-c3ccncc3)cc21,inactive,25 µg/mL,,
CCn1cc(C(=O)NCCO)c(=O)c2ccc(-c3ccncc3)cc21,inactive,25 µg/mL,,
CC(C)(C)c1ccc(-n2cc(C(N)=O)c(=O)c3ccc(-c4ccncc4)cc32)cc1,inactive,>25 µg/mL,,
NC(=O)c1cn(CCO)c2cc(-c3ccncc3)ccc2c1=O,inactive,50 µg/mL,,
CCn1cc(C(N)=O)c(=O)c2ccc(-n3ccnc3)cc21,inactive,50 µg/mL,,
CCn1cc(C(N)=O)c(=O)c2ccc(-c3cnc(C)s3)cc21,inactive,>100 µg/mL,,
CCn1cc(C(N)=O)c(=O)c2ccc(-c3ccc(N)cc3)cc21,inactive,6.25 µg/mL,,
NC(=O)c1cnc2cc(-c3ccncc3)ccc2c1O,inactive,12.5 µg/mL,,
NC(=O)c1cn(-c2ccc(F)cc2)c2cc(Br)ccc2c1=O,inactive,6.25 µg/mL,,
CCn1cc(C(=O)N(C)C)c(=O)c2ccc(-c3ccncc3)cc21,inactive,>100 µg/mL,,
NC(=O)c1cn(-c2ccc(F)cc2)c2cc(Cl)ccc2c1=O,inactive,>12.5 µg/mL,,
CCn1cc(C(N)=O)c(=O)c2ccc(I)cc21,inactive,>100 µg/mL,,
Oc1nc2c(O)c3ccc(-c4ccncc4)cc3n(-c3ccc(F)cc3)c-2n1,,>100 µg/mL,,
NC(=O)c1csc2cc(-c3ccncc3)ccc2c1=O,inactive,>100 µg/mL,,
CCn1cc(C(N)=O)c(=O)c2ccc(-c3ccc([N+](=O)[O-])cc3)cc21,inactive,>100 µg/mL,,
CCCn1cc(C(N)=O)c(=O)c2ccc(-c3ccncc3)cc21,inactive,6.25 µg/mL,,

Structure (SMILES),MIC (Human alphaherpesvirus 2 [1]),MTL (Human alphaherpesvirus 2 [2]),MTD (Human alphaherpesvirus 2 [3]),MIC (Human alphaherpesvirus 2 [4])
CCn1cc(C(N)=O)c(=O)c2ccc(-c3ccccc3)cc21,inactive,50 µg/mL,,
CCn1cc(C2=NCCN2)c(=O)c2ccc(-c3ccncc3)cc21,inactive,>100 µg/mL,,
CCn1c(N)c(C(N)=O)c(=O)c2ccc(-c3ccncc3)cc21,,>12.5 µg/mL,>100 mg/kg,9 µg/mL
CCn1cc(C#N)c(=O)c2ccc(-c3ccncc3)cc21,inactive,100 µg/mL,,
CCn1cc(C(=O)NCCN(C)C)c(=O)c2ccc(-c3ccncc3)cc21,inactive,>100 µg/mL,,
CCC(=O)c1c(O)c2ccc(-c3ccncc3)cc2n(-c2ccc(F)cc2)c1=O,,,,> 100 µg/mL
CCn1cc(C(N)=O)c(=O)c2ccc(N3CCN(C)CC3)cc21,inactive,50 µg/mL,,
CCn1cc(C(N)=O)c(=O)c2ccc(F)cc21,inactive,50 µg/mL,,
NC(=O)c1c(O)c2ccc(-c3ccncc3)cc2n2c1nc1ccccc12,,0.4 µg/mL,,
CCn1cc(C(N)=O)c(=O)c2ccc(Cl)cc21,inactive,>100 µg/mL,,
CCn1cc(C(=O)NCCN)c(=O)c2ccc(-c3ccncc3)cc21,inactive,>100 µg/mL,,
CCn1cc(C2=NCCO2)c(=O)c2ccc(-c3ccncc3)cc21,inactive,12.5 µg/mL,,
NC(=O)c1c(O)c2ccc(-c3ccncc3)cc2n(-c2ccc(F)cc2)c1=O,,>100 µg/mL,,11 µg/mL
CCn1cc(C(=O)O)c(=O)c2ccc(-c3ccncc3)cc21 [ROSOXACIN],inactive,>200 µg/mL,,
CCn1c(C)c(C(N)=O)c(=O)c2ccc(-c3ccncc3)cc21,inactive,50 µg/mL,,
CCn1cc(C(N)=O)c(=O)c2ccccc21,inactive,50 µg/mL,,
